In ChEMBL document CHEMBL1144053, “Six triterpenoid saponins from Mmaesa laxiflora” (J Nat Prod, 1999):
The source made the active and inactive calls. The rule behind the calls is not given here.

Assays:
[1] = Inhibition of tubulin polymerization at 10 mg/mL by tubulin assembly assay; design: scale not given: the % may be the effect or the level left
How it was run: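 Test compound added to cold (6 °C) tubulin solution; assembly started by shifting the temperature from 6 to 37 °C. Turbidity followed over time, with polymerization rate taken from the slope of the turbidity increase.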

A549 = test: Cytotoxicity against human A549 cells by MTT assay; format: functional, cell-based
How it was run: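 A-549 cells from NCI; standard MTT-based colorimetric cytotoxicity assay.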

[2] = Inhibition of tubulin polymerization at 1 ug/mL by tubulin assembly assay; design: scale not given: the % may be the effect or the level left
How it was run: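 Compound added to cold (6 °C) tubulin solution; assembly started by a temperature shift from 6 to 37 °C. Turbidity followed over time, with polymerization rate taken as the slope of the turbidity increase.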

Row | Compound | Activity [1] [%] | Activity (A549) | Activity [2] [%]
1 | CCC/C=C\C(=O)O[C@H]1CC(C)(C)C[C@H]2C3=CC[C@@H]4[C@@]5(C)CC[C@H](O[C@@H]6O[C@H](C(=O)O)[C@@H](O)[C@H](O[C@@H]7O[C@H](CO)[C@H](O)[C@H](O)[C@H]7O[C@@H]7O[C@@H](C)[C@H](O)[C@@H](O)[C@H]7O[C@@H]7O[C@@H](C)[C@H](O)[C@@H](O)[C@H]7O)[C@H]6O[C@@H]6O[C@H](CO)[C@H](O)[C@H](O)[C@H]6O)C(C)(C)[C@@H]5CC[C@@]4(C)[C@]3(C)C[C@@H](O)[C@@]12CO | 41 | inactive | 
2 | CCC/C=C\C(=O)O[C@H]1CC(C)(C)C[C@H]2C3=CC[C@@H]4[C@@]5(C)CC[C@H](O[C@@H]6O[C@H](C(=O)O)[C@@H](O)[C@H](O[C@@H]7O[C@H](CO)[C@H](O)[C@H](O)[C@H]7O[C@@H]7O[C@@H](C)[C@H](O)[C@@H](O)[C@H]7O[C@@H]7O[C@@H](C)[C@H](O)[C@@H](O)[C@H]7O)[C@H]6O[C@@H]6O[C@H](CO)[C@@H](O)[C@H](O)[C@H]6O)C(C)(C)[C@@H]5CC[C@@]4(C)[C@]3(C)C[C@@H](O)[C@@]12CO | 41 | inactive | 
3 | C/C=C(\C)C(=O)O[C@H]1CC(C)(C)C[C@H]2C3=CC[C@@H]4[C@@]5(C)CC[C@H](O[C@@H]6O[C@H](C(=O)O)[C@@H](O)[C@H](O[C@@H]7O[C@H](CO)[C@H](O)[C@H](O)[C@H]7O[C@@H]7O[C@@H](C)[C@H](O)[C@@H](O)[C@H]7O[C@@H]7O[C@@H](C)[C@H](O)[C@@H](O)[C@H]7O)[C@H]6O[C@@H]6O[C@H](CO)[C@H](O)[C@H](O)[C@H]6O)C(C)(C)[C@@H]5CC[C@@]4(C)[C@]3(C)C[C@@H](O)[C@@]12CO | 41 | inactive | 
4 | C/C=C(\C)C(=O)O[C@H]1CC(C)(C)C[C@H]2C3=CC[C@@H]4[C@@]5(C)CC[C@H](O[C@@H]6O[C@H](C(=O)O)[C@@H](O)[C@H](O[C@@H]7O[C@H](CO)[C@H](O)[C@H](O)[C@H]7O[C@@H]7O[C@@H](C)[C@H](O)[C@@H](O)[C@H]7O[C@@H]7O[C@@H](C)[C@H](O)[C@@H](O)[C@H]7O)[C@H]6O[C@@H]6O[C@H](CO)[C@H](O)[C@H](O)[C@H]6O)C(C)(C)[C@@H]5CC[C@@]4(C)[C@]3(C)C[C@@H](OC(C)=O)[C@@]12CO | 41 | inactive | 
5 | C/C=C(\C)C(=O)O[C@H]1CC(C)(C)C[C@H]2C3=CC[C@@H]4[C@@]5(C)CC[C@H](O[C@@H]6O[C@H](C(=O)O)[C@@H](O)[C@H](O[C@@H]7O[C@H](CO)[C@H](O)[C@H](O)[C@H]7O[C@@H]7O[C@@H](C)[C@H](O)[C@@H](O)[C@H]7O[C@@H]7O[C@@H](C)[C@H](O)[C@@H](O)[C@H]7O)[C@H]6O[C@@H]6O[C@H](CO)[C@@H](O)[C@H](O)[C@H]6O)C(C)(C)[C@@H]5CC[C@@]4(C)[C@]3(C)C[C@@H](OC(C)=O)[C@@]12CO | 41 | inactive | 
6 | COc1cc2c(c(OC)c1OC)-c1ccc(OC)c(=O)cc1[C@@H](NC(C)=O)CC2 |  |  | 50
7 | C/C=C(\C)C(=O)O[C@H]1CC(C)(C)C[C@H]2C3=CC[C@@H]4[C@@]5(C)CC[C@H](O[C@@H]6O[C@H](C(=O)O)[C@@H](O)[C@H](O[C@@H]7O[C@H](CO)[C@H](O)[C@H](O)[C@H]7O[C@@H]7O[C@@H](C)[C@H](O)[C@@H](O)[C@H]7O[C@@H]7O[C@@H](C)[C@H](O)[C@@H](O)[C@H]7O)[C@H]6O[C@@H]6O[C@H](CO)[C@@H](O)[C@H](O)[C@H]6O)C(C)(C)[C@@H]5CC[C@@]4(C)[C@]3(C)C[C@@H](O)[C@@]12CO | 41 | inactive | 
